Test results: article PMC3779694 (Hepatology (Baltimore, Md.), 2011)

Key:
Type in all cases: in vivo, human
[1] = Steady-state plasma pharmacokinetics of GS-9450
Method in brief: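 Plasma was assayed with a validated bioanalytical method. Steady-state Cmax, Tmax, T1/2 and AUCtau came from weeks 2–4 profiles by noncompartmental analysis. Trough samples were taken at weeks 1–4 and follow-up week 1. Dose proportionality of AUCtau and Cmax was tested by a power model across all fasted doses.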

adults with NASH [2] = assay: Serum ALT, phase 2 placebo-controlled trial of GS-9450 for 4 weeks; settings: for ALT, %Change at Week 4 / ALT, Change at Week 2 / ALT, Change at Week 4: mean (SD); for Observed change from baseline to week 4 in ALT, Difference T − R / Percent change from baseline to week 4 in ALT, Difference T − R / Observed change from baseline to week 4 in ALT, Least Squares Means GS-9450 (T) / Percent change from baseline to week 4 in ALT, Least Squares Means GS-9450 (T): ANCOVA model
adults with NASH [3] = assay: Serum AST, phase 2 placebo-controlled trial of GS-9450 for 4 weeks; settings: for AST, %Change at Week 4 / AST, Change at Week 2 / AST, Change at Week 4: mean (SD)
adults with NASH [4] = assay: Adverse events, phase 2 trial
[5] = range across the GS-9450 treatment groups
[6] = 1 mg (n = 26), during treatment
[7] = 5 mg (n = 26), during treatment

SMILES: CC(C)[C@@]1(C(=O)N[C@H]2CC(=O)O[C@]2(O)CF)CC(c2nccc3ccccc23)=NO1 [GS-9450]
- time by which steady state had been reached ([1]; daily dosing, all dose groups): 2–4 weeks
- median Tmax ([1]; fasting conditions, steady state, plasma): 2 to 3 h
- Cmax dose proportionality ([1]; from 1 to 40 mg): dose-proportional
- ALT, %Change at Week 4 (adults with NASH [2]; 1 mg once daily): −8 (41) %
- ALT, Change at Week 2 (adults with NASH [2]; 1 mg once daily): −17 (31) U/L
- ALT, Change at Week 4 (adults with NASH [2]; 1 mg once daily): −14 (40) U/L
- Observed change from baseline to week 4 in ALT, Difference T − R (adults with NASH [2]; 1 mg vs. pooled placebo): −11 U/L
- Percent change from baseline to week 4 in ALT, Difference T − R (adults with NASH [2]; 1 mg vs. pooled placebo): −6%
- Observed change from baseline to week 4 in ALT, Least Squares Means GS-9450 (T) (adults with NASH [2]; 1 mg): −15 U/L
- Percent change from baseline to week 4 in ALT, Least Squares Means GS-9450 (T) (adults with NASH [2]; 1 mg): −8%
- ALT, %Change at Week 4 (adults with NASH [2]; 5 mg once daily): −28 (21) %
- ALT, Change at Week 2 (adults with NASH [2]; 5 mg once daily): −35 (18) U/L
- ALT, Change at Week 4 (adults with NASH [2]; 5 mg once daily): −30 (26) U/L
- Observed change from baseline to week 4 in ALT, Difference T − R (adults with NASH [2]; 5 mg vs. pooled placebo): −25 U/L
- Percent change from baseline to week 4 in ALT, Difference T − R (adults with NASH [2]; 5 mg vs. pooled placebo): −26%
- Observed change from baseline to week 4 in ALT, Least Squares Means GS-9450 (T) (adults with NASH [2]; 5 mg): −29 U/L
- Percent change from baseline to week 4 in ALT, Least Squares Means GS-9450 (T) (adults with NASH [2]; 5 mg): −28%
- ALT, %Change at Week 4 (adults with NASH [2]; 10 mg once daily): −30 (20) %
- ALT, Change at Week 2 (adults with NASH [2]; 10 mg once daily): −37 (23) U/L
- ALT, Change at Week 4 (adults with NASH [2]; 10 mg once daily): −30 (26) U/L
- Observed change from baseline to week 4 in ALT, Difference T − R (adults with NASH [2]; 10 mg vs. pooled placebo): −28 U/L
- Percent change from baseline to week 4 in ALT, Difference T − R (adults with NASH [2]; 10 mg vs. pooled placebo): −28%
- Observed change from baseline to week 4 in ALT, Least Squares Means GS-9450 (T) (adults with NASH [2]; 10 mg): −32 U/L
- Percent change from baseline to week 4 in ALT, Least Squares Means GS-9450 (T) (adults with NASH [2]; 10 mg): −31%
- mean (SD) ALT decrease from baseline to week 4 (adults with NASH [2]; 40 mg): 47 (43) U/L
- ALT, %Change at Week 4 (adults with NASH [2]; 40 mg once daily): −43 (19) %
- ALT, Change at Week 2 (adults with NASH [2]; 40 mg once daily): −46 (46) U/L
- ALT, Change at Week 4 (adults with NASH [2]; 40 mg once daily): −47 (43) U/L
- Observed change from baseline to week 4 in ALT, Difference T − R (adults with NASH [2]; 40 mg vs. pooled placebo): −39 U/L
- Percent change from baseline to week 4 in ALT, Difference T − R (adults with NASH [2]; 40 mg vs. pooled placebo): −40%
- mean ALT change from baseline at follow-up week 2 (adults with NASH [2]; 40 mg, off treatment): 16 IU/L
- mean ALT change from baseline at follow-up week 3 (adults with NASH [2]; 40 mg, off treatment): 13 IU/L
- mean ALT change from baseline at follow-up week 4 (adults with NASH [2]; 40 mg, off treatment): 12 IU/L
- proportion of subjects with normal ALT at week 4 (adults with NASH [2]; 40 mg, 0% at baseline, normal 43 U/L males, 34 U/L females): 35%
- mean absolute ALT value at week 4 (adults with NASH [2]; 40 mg, 106 U/L at baseline): 62 U/L
- Observed change from baseline to week 4 in ALT, Least Squares Means GS-9450 (T) (adults with NASH [2]; 40 mg): −43 U/L
- Percent change from baseline to week 4 in ALT, Least Squares Means GS-9450 (T) (adults with NASH [2]; 40 mg): −42%
- nonresponders at week 4 (decrease in ALT of <10% relative to baseline) (adults with NASH [2]; 40 mg, two subjects): 8%
- time after stopping study medication until ALT reduction was offset (adults with NASH [2]; off-treatment follow-up): ≤ 1 week
- ALT mean (SD) changes from baseline at week 4 (adults with NASH [2]; range across the GS-9450 groups (1-40 mg)): −14 (40) to −47 (43) U/L
- AST, %Change at Week 4 (adults with NASH [3]; 1 mg once daily): −2 (41) %
- AST, Change at Week 2 (adults with NASH [3]; 1 mg once daily): −4 (36) U/L
- AST, Change at Week 4 (adults with NASH [3]; 1 mg once daily): −8 (35) U/L
- AST, %Change at Week 4 (adults with NASH [3]; 5 mg once daily): −6 (38) %
- AST, Change at Week 2 (adults with NASH [3]; 5 mg once daily): −12 (16) U/L
- AST, Change at Week 4 (adults with NASH [3]; 5 mg once daily): −5 (24) U/L
- AST, %Change at Week 4 (adults with NASH [3]; 10 mg once daily): −16 (29) %
- AST, Change at Week 2 (adults with NASH [3]; 10 mg once daily): −22 (34) U/L
- AST, Change at Week 4 (adults with NASH [3]; 10 mg once daily): −12 (36) U/L
- mean AST decrease from baseline to week 4 (adults with NASH [3]; 40 mg): 13 U/L
- proportion of subjects with normal AST, peak at day 3 (adults with NASH [3]; 40 mg): 77%
- AST, %Change at Week 4 (adults with NASH [3]; 40 mg once daily): −20 (26) %
- AST, Change at Week 2 (adults with NASH [3]; 40 mg once daily): −16 (20) U/L
- AST, Change at Week 4 (adults with NASH [3]; 40 mg once daily): −13 (20) U/L
- proportion of subjects with normal AST at week 4 (adults with NASH [3]; 40 mg, 20% at baseline, normal 36 U/L males, 34 U/L females): 48%
- mean AST within 1 week of stopping study medication (adults with NASH [3]; all GS-9450 treatment groups): modestly above baseline levels
- AST mean (SD) changes by treatment week 4 (adults with NASH [3]; [5]): −5 (24) to −13 (20) U/L
- AST mean changes from baseline over the first week of treatment (adults with NASH [3]; [5]): −9 (23) to −27 (29) U/L
- frequency of treatment-emergent AEs during the 4-week on-treatment period (adults with NASH [4]; 1 mg): 77%
- Abdominal pain (adults with NASH [4]; [6]): 1 (4) n (%)
- Abdominal pain upper (adults with NASH [4]; [6]): 1 (4) n (%)
- Arthralgia (adults with NASH [4]; [6]): 1 (4) n (%)
- Asthenia (adults with NASH [4]; [6]): 1 (4) n (%)
- Back pain (adults with NASH [4]; [6]): 1 (4) n (%)
- Constipation (adults with NASH [4]; [6]): 2 (8) n (%)
- Diarrhea (adults with NASH [4]; [6]): 2 (8) n (%)
- Dizziness (adults with NASH [4]; [6]): 2 (8) n (%)
- Dry mouth (adults with NASH [4]; [6]): 1 (4) n (%)
- Dyspepsia (adults with NASH [4]; [6]): 2 (8) n (%)
- Fatigue (adults with NASH [4]; [6]): 6 (23) n (%)
- Gastroesophageal reflux disease (adults with NASH [4]; [6]): 0 n (%)
- Headache (adults with NASH [4]; [6]): 4 (15) n (%)
- Nasopharyngitis (adults with NASH [4]; [6]): 2 (8) n (%)
- Nausea (adults with NASH [4]; [6]): 3 (12) n (%)
- No. of subjects with at least one AE (adults with NASH [4]; [6]): 20 (77) n (%)
- Pain in extremity (adults with NASH [4]; [6]): 1 (4) n (%)
- Somnolence (adults with NASH [4]; [6]): 1 (4) n (%)
- Total no. of events (AEs) (adults with NASH [4]; [6]): 62
- frequency of treatment-emergent AEs during the 4-week on-treatment period (adults with NASH [4]; 5 mg): 85%
- Abdominal pain (adults with NASH [4]; [7]): 2 (8) n (%)
- Abdominal pain upper (adults with NASH [4]; [7]): 1 (4) n (%)
